The subject of data set [1] is Human immunodeficiency virus 1. The data set is described as follows: Antiviral activity against HIV-1 infected in human TZM-bl cells assessed as inhibition of viral replication for 48 hrs by bright-Glo luciferase assay. The format is functional, organism-based. To be noted: Human immunodeficiency virus 1, TZM-bl. In outline:
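Antiviral screen in TZM-bl cells, a HeLa clone engineered to express CD4 and CCR5 receptors. Activity is reported as EC50 in μM.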

Data set [2] is described as follows: Cytotoxicity against human TZM-bl cells after 48 hrs by Cell-titerGlo assay. The class given is cell-based.
The target of data set [3] is Human immunodeficiency virus type 1 integrase (Human immunodeficiency virus 1, UniProt Q7ZJM1). The data set is described as follows: Inhibition of HIV-1 integrase strand transfer activity preincubated for 30 mins followed by addition of FITC-labelled dsDNA for 1 hr by microplate reader analysis.
Chain of Human immunodeficiency virus type 1 integrase (Human immunodeficiency virus 1, UniProt Q7ZJM1) (Q7ZJM1 whole entry): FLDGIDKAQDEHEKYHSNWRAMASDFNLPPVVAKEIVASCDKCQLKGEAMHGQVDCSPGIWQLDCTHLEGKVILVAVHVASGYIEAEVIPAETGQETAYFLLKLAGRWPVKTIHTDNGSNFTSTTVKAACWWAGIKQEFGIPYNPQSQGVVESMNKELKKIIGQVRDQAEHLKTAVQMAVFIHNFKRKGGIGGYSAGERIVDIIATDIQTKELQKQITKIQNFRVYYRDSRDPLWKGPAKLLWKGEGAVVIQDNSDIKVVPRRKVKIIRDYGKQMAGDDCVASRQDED
The target of data set [4] is Human immunodeficiency virus type 1 integrase (Human immunodeficiency virus 1, UniProt Q7ZJM1, G140S). The data set is described as follows: Inhibition of HIV-1 integrase G140S mutant strand transfer activity preincubated for 30 mins followed by addition of FITC-labelled dsDNA for 1 hr by microplate reader analysis.
Chain of Human immunodeficiency virus type 1 integrase (Human immunodeficiency virus 1, UniProt Q7ZJM1, G140S) (Q7ZJM1 entry or part of it G140S): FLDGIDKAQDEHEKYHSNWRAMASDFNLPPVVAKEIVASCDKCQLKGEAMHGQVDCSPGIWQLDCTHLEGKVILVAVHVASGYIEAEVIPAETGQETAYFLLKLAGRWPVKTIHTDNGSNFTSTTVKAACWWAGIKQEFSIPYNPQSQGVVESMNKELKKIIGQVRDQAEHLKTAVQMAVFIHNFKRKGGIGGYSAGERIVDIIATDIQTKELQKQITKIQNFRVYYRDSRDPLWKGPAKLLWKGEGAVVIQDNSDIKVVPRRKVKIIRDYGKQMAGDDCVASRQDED
The nature of data set [5]: Therapeutic index, ratio of CC50 for human TZM-bl cells to EC50 for HIV-1 infected in TZM-bl cells. To be noted: read-out: Ratio CC50/EC50. The class given is cell-based. In outline:
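Index calculated as CC50/EC50, both measured in TZM-bl cells; CC50 is cell-based cytotoxicity at 48 h.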

Data set [6] is described as follows: Cytotoxicity against human Jurkat cells after 48 to 72 hrs by MTT assay. The format is cell-based. On the technique in general: Formazan colour is commonly taken as a measure of viable cells.
Data set [7] concerns Human immunodeficiency virus 1. The experiment in a line: Antiviral activity against HIV-1 NL4-3 infected in human jurkat cells assessed as decrease in p24 level at 10 uM after 48 hrs by western blot analysis. The class given is functional. To be noted: Human immunodeficiency virus 1, NL4-3, Jurkat. The gist of the method:
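Jurkat cells were treated with compound at 10 μM or left untreated, then infected at MOI 1 with VSV-G-pseudotyped pNL4-3 (WT HIV-1). Supernatants were pelleted, solubilized in lysis buffer and probed on Western blot with a p24 antibody. Band intensity was quantified by densitometry as percent p24 relative to the untreated infected control, with significance at p < 0.05.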
On the technique in general: Immunoblotting shows a protein as a band on a membrane.

As usually defined, the EC50 is the midpoint of the concentration-response curve. Broadly, the CC50 is the concentration at which the toxic effect on the cells reaches its halfway point. A higher CC50 goes with better tolerance by the cells. As usually defined, the IC50 is the concentration at which inhibition is half-maximal. Higher therefore signals weaker potency in that assay. Consider `COc1ccc(C2=Cc3ccc(F)cc3C(CC(=O)C(C)O)N2c2ccc(O)cc2)cc1` (stereo not drawn), for which the EC50 in data set [1] is 19.7 µM. In data set [2], this compound came in with a CC50 at 48 h of 50.9 µM. The IC50 in data set [3] was found to be 25.2 µM; in data set [4] it was 25 µM. For the same compound, in data set [5], the selectivity ratio turned out to be 2.5.
For `COc1ccc(C2=Cc3ccc(F)cc3C(CC(=O)CO)N2c2ccc(C)cc2)cc1` (stereo not drawn), in that order: 28.4 µM, 23.7 µM, 15.1 µM, 14.1 µM and 0.8.
On to `COc1ccc(C2=Cc3ccc(F)cc3C(CC(=O)C(C)O)N2c2ccc([N+](=O)[O-])cc2)cc1` (stereo not drawn), for which the concentration giving a half-maximal response (EC50) in data set [1] is 12.7 µM. Moreover, the CC50 in data set [6] amounted to 6.1 µM. In data set [2], this compound registered a CC50 at 48 h of 10.1 µM. Besides, the IC50 in data set [3] turned out to be 5.2 µM; in data set [4], 5.5 µM. The selectivity ratio in data set [5] is 0.7.
In turn, `COc1ccc(C2=Cc3ccc(F)cc3C(CC(=O)C(C)O)N2c2ccc(Cl)cc2)cc1` (stereo not drawn) came in with a half-maximal cytotoxic concentration (CC50) at 48 h in data set [2] of 9.9 µM. Further, the IC50 in data set [3] came out at 11.8 µM; in data set [4], 10.8 µM.
Take `COc1ccc(C2=Cc3ccc([N+](=O)[O-])cc3C(CC(C)=O)N2c2ccc(F)cc2)cc1` (stereo not drawn): the EC50 in data set [1] is 36.3 µM. The CC50 in data set [6] is 16.4 µM. This compound came in with a CC50 at 48 h in data set [2] of 7.7 µM. In addition, the IC50 stood at 0.46 µM in data set [3] and 0.64 µM in data set [4]. For the same compound, the selectivity ratio in data set [5] amounted to 0.2.
As for `COc1ccc(C2=Cc3ccc(F)cc3C(CC(=O)C(C)O)N2c2ccc(F)cc2)cc1` (stereo not drawn), the EC50 in data set [1] was determined as 11.7 µM. For the same compound, the CC50 in data set [6] was found to be 1.81 µM. Besides, the CC50 at 48 h in data set [2] came out at 14 µM. Besides, the IC50 stood at 7.9 µM in data set [3] and 8 µM in data set [4]. Moreover, in data set [5], the selectivity ratio is 1.1.
For `COc1ccc(C2=Cc3ccc(OC)cc3C(C[N+](=O)[O-])N2c2ccccc2)cc1` (stereo not drawn), the concentration for a half-maximal effect (EC50) in data set [1] is 10.5 µM. This compound also returned a CC50 in data set [6] of 22.1 µM. Moreover, the CC50 at 48 h in data set [2] came to 29.4 µM. Moreover, in data set [5], the selectivity ratio came to 2.8.
Turning to `COc1ccc(C2=Cc3ccc([N+](=O)[O-])cc3C(CC(C)=O)N2c2ccc(C#N)cc2)cc1` (stereo not drawn), the EC50 in data set [1] amounted to 22.5 µM. Besides, in data set [2], the CC50 at 48 h is 15.4 µM. Moreover, the IC50 came out at 2.9 µM in data set [3] and 2.8 µM in data set [4]. Besides, the selectivity ratio in data set [5] was 0.6.
`Cc1ccc(C2=Cc3ccccc3C(C[N+](=O)[O-])N2c2ccc(F)cc2)cc1` (stereo not drawn): the EC50 in data set [1] is 16.5 µM. Also, the CC50 in data set [6] came to 51.2 µM. The same compound showed a CC50 at 48 h in data set [2] of 21.5 µM. Moreover, the selectivity ratio in data set [5] is 1.3.
The term inhibition denotes the percentage by which the read-out fell short of the control. Regarding `COc1ccc(C2=Cc3ccc(F)cc3C(CC(=O)CO)N2c2ccc([N+](=O)[O-])cc2)cc1` (stereo not drawn), the EC50 in data set [1] is 10.4 µM. The CC50 in data set [6] worked out at 57.1 µM. In data set [2], the CC50 at 48 h amounted to 46.4 µM. The IC50 in data set [3] is 0.82 µM; in data set [4] it was 46.4 µM. Further, the selectivity ratio in data set [5] stood at 4.4. Also, in data set [7], the inhibition at 10 µM was found to be 70.9%.
Turning to `Cc1nnc(C(=O)NC(C)(C)c2nc(C(=O)NCc3ccc(F)cc3)c(O)c(=O)n2C)o1`, in data set [1], the EC50 was determined as 0.15 µM. The same compound registered a CC50 in data set [6] greater than 120 µM. Moreover, the CC50 at 48 h in data set [2] was greater than 200 µM. Further, the inhibition at 10 µM in data set [7] was 92%.
Consider `COc1ccc(C2=Cc3ccc(F)cc3C(CC(C)=O)N2c2ccc([N+](=O)[O-])cc2)cc1` (stereo not drawn), for which it took 11.2 µM to reach half-maximal cytotoxicity in data set [2] (CC50 at 48 h). This counts as double-digit micromolar.
Turning to `COc1ccc(C2=Cc3ccc(F)cc3C(CC(C)=O)N2c2ccc(O)cc2)cc1` (stereo not drawn), the EC50 in data set [1] turned out to be 21.4 µM. The CC50 at 48 h in data set [2] worked out at 60.5 µM. In addition, the figures for the IC50 in data set [3] and in data set [4] were 12 µM and 14 µM, respectively. The selectivity ratio in data set [5] worked out at 2.8.
On to `COc1ccc(C2=Cc3ccc(F)cc3C(CC(=O)CO)N2c2ccc(Cl)cc2)cc1` (stereo not drawn), for which the EC50 in data set [1] came to 26.4 µM. Further, the midpoint of cytotoxicity in data set [2], the CC50 at 48 h, lay at 8.5 µM. The IC50 is 17.9 µM in data set [3] and 14.9 µM in data set [4]. In addition, the selectivity ratio in data set [5] was determined as 0.3.
With `COc1ccc(C2=Cc3ccc([N+](=O)[O-])cc3C(CC(C)=O)N2c2ccc(O)cc2)cc1` (stereo not drawn), in data set [1], the EC50 amounted to 31.4 µM. In data set [2], this compound registered a CC50 at 48 h of 23.5 µM. Also, the IC50 in data set [3] was found to be 6.6 µM; in data set [4], 7.6 µM. Moreover, the selectivity ratio in data set [5] amounted to 0.7.
As for `COc1ccc(C2=Cc3ccc(F)cc3C(CC(C)=O)N2c2ccc(C#N)cc2)cc1` (stereo not drawn), in data set [4], it took 20 µM to reach half-maximal inhibition (IC50).
As to `O=[N+]([O-])CC1c2cc([N+](=O)[O-])ccc2C=C(c2ccccc2)N1c1ccc(Cl)cc1` (stereo not drawn), the EC50 in data set [1] was 1.15 µM. The compound also yielded a CC50 in data set [6] of 24.9 µM. In data set [2], the CC50 at 48 h is 26 µM. The figures for the IC50 in data set [3] and in data set [4] were 3.1 µM and 3 µM, respectively. Besides, the selectivity ratio in data set [5] turned out to be 22.6.
Take `COc1ccc(C2=Cc3ccc(F)cc3C(CC(=O)CO)N2c2ccc(C#N)cc2)cc1` (stereo not drawn): the EC50 in data set [1] turned out to be 29.1 µM. Also, it took 39.7 µM to reach half-maximal cytotoxicity in data set [2] (CC50 at 48 h). Further, the IC50 in data set [3] was determined as 7.6 µM; in data set [4], 7 µM. For the same compound, the selectivity ratio in data set [5] turned out to be 1.3.
For `O=[N+]([O-])CC1c2ccccc2C=C(c2ccccc2)N1c1ccccc1` (stereo not drawn), the EC50 in data set [1] was determined as 15.6 µM. This compound displayed a CC50 in data set [6] of 42.3 µM. The CC50 at 48 h in data set [2] amounted to 10.3 µM. The selectivity ratio in data set [5] was found to be 0.6.
Regarding `COc1ccc(C2=Cc3ccc([N+](=O)[O-])cc3C(CC(C)=O)N2c2ccc(C)cc2)cc1` (stereo not drawn), the EC50 in data set [1] was found to be 26.3 µM. This compound also came in with a CC50 in data set [6] of 33.1 µM. Also, half-maximal cytotoxicity in data set [2] (CC50 at 48 h) was put at 10.6 µM. For the same compound, the half-inhibitory concentration (IC50) worked out at 0.6 µM in data set [3] and 0.65 µM in data set [4]. For the same compound, in data set [5], the selectivity ratio stood at 0.4.
Regarding `COc1ccc(C2=Cc3ccc(F)cc3C(C[N+](=O)[O-])N2c2ccc(Cl)cc2)cc1` (stereo not drawn), the EC50 in data set [1] was 0.03 µM. Further, the midpoint of cytotoxicity in data set [6], the CC50, lay at 20.3 µM. This compound displayed a CC50 at 48 h in data set [2] of 32.2 µM. Further, the IC50 in data set [3] was found to be 0.7 µM; in data set [4], 0.8 µM. For the same compound, in data set [5], the selectivity ratio was determined as 1070. Besides, the inhibition at 10 µM in data set [7] was determined as 91%.
`COc1ccc(C2=Cc3ccc(F)cc3C(CC(=O)C(C)O)N2c2ccc(C)cc2)cc1` (stereo not drawn) showed a cytotoxic concentration (CC50) at 48 h in data set [2] of 12.7 µM. The IC50 in data set [3] was found to be 10.6 µM; in data set [4] it was 12.7 µM.
With `COc1ccc(C2=Cc3ccc(F)cc3C(CC(=O)CO)N2c2ccc(O)cc2)cc1` (stereo not drawn), the EC50 in data set [1] came out at 24.4 µM. For the same compound, the midpoint of cytotoxicity in data set [2], the CC50 at 48 h, lay at 47.7 µM. Further, the results for the IC50 in data set [3] and in data set [4] were 22.1 µM and 20.1 µM, respectively. Besides, the selectivity ratio in data set [5] was determined as 1.9.
The matching figures for `COc1ccc(C2=Cc3ccc(F)cc3C(CC(=O)C(C)O)N2c2ccc(C#N)cc2)cc1` (stereo not drawn): 18.7 µM, 24.1 µM, 22.2 µM, 22 µM and 1.2.
